The EternaBench riboswitch data

Tested on: MS2 coat protein
Assay: apparent Kd, MS2 coat protein; higher = weaker binding; RNA-MaP array; FMN 200 µM where present
Summary of the method: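 Green signal was scaled to red-channel RNA signal and control-cluster median Fmax, and the apparent Kd was taken as the median of filtered per-cluster binding-curve fits. The binding series used SNAP-549-labelled MS2 coat protein from 0.7 or 1.5 nM, doubling to 3 µM, on designs transcribed by stalled E. coli RNA polymerase on Illumina sequencing-chip clusters. Each series ran without and then with constant ligand in 100 mM Tris-HCl pH 7.5, 80 mM KCl, 4 mM MgCl2, BSA, DTT, yeast tRNA and Tween-20.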

[1] = designed as: OFF switch for flavin mononucleotide, no ligand
[2] = ligand present: flavin mononucleotide, designed as: OFF switch for flavin mononucleotide
[3] = designed as: ON switch for flavin mononucleotide, no ligand
[4] = ligand present: flavin mononucleotide, designed as: ON switch for flavin mononucleotide

Row | Sequence | apparent Kd [1] | apparent Kd [2] | apparent Kd [3] | apparent Kd [4]
1 | GAUAGGACAGAGAAGGACGUAGCUAGAGAUACUAGCAUAUGAACCUUCACAUGAGGAUCACCCAUGUAGGAUAUCUGUCCUAUC | 3.34 nM | 3.35 nM |  | 
2 | UAGAAGUCAGGAUAUGCUGCUCGUCACUUGCGUGAUGAGUAGCAGAAGGGACAUGAGGAUCACCCAUGUAAAGA | 57.4 nM | 79.9 nM |  | 
3 | AGGAAGUUAGGAUAUGCUGCUCGUCACUUGCGUGAUGAGUAGCAGAAGGAACAUGAGGAUCACCCAUGUAAAGA | 30.8 nM | 27.2 nM |  | 
4 | UGUAUGGACAGAGGAUAUACGGCUAGGAGAUACUAGCUACUAUUCCUCACAUGAGGAUCACCCAUGUAGAAGGCUGUCCAUACU | 18 nM | 145 nM |  | 
5 | UUACAUACAAAGGUACAUGAGGAUCACCCAUGUUUGUUGGGAAGAAGGGUAACAGUACUACACAUAUAGGAUAUUUCACAAAUA |  |  | 52.4 nM | 40 nM
6 | CUCUUGUAAGGAUAUCACCACACAAAAAAAAAAAAGUGUGGUGAGAAGGUACAUGAGGAUCACCCAUGUACUAA | 23 nM | 22.5 nM |  | 
7 | UUAUGUUAUGUAGGAUAUCAUUAGAUUUGUAAUUUAAUUGUUAUUUAGAUUUGAGAAGGACAUUUACAUGAGGAUCACCCAUGU | 14.8 nM | 11.7 nM |  | 
8 | GCCUCAGAAUUAAUUGUGAGAAGCAGAAGGCUAUAUCUUAUGUUAAACAUGAGGAUCACCCAUGUAGAGGAUAUGCUAUUACAG | 7.68 nM | 17.7 nM |  | 
9 | ACUGUCCGAGAGAAGGGAACAUGAGGAUCACCCAUGUUACCUCACCUGGUGACGGAACUCCAAGUUCAGGAUAUCUCGAGCGGC | 4.85 nM | 5.98 nM |  | 
10 | AUAAAGUCAGGAUAUGUAAAAAUAACGAAAGUUAUAAAUAAACAGAAGGGACAUGAGGAUCACCCAUGUAAAAU | 32.3 nM | 39.6 nM |  | 
11 | UAUUUAUAAUAUUUUAACAUGAGGAUCACCCAUGUCGCUAGACAGGAUAUAUUUUAUUUGUUUAAGUAGAAGGGUCGUAGAUUU |  |  | 166 nM | 138 nM
12 | CAUGUCCUCACAGGAUAUGCUGGACUUUGUCCAGCAGAAGGGUGAACAUGAGGAUCACCCAUGUUGUGGACAUGUAUAUUUAAG |  |  | 228 nM | 575 nM
13 | AGCUGGUGACAGCAUCCAUCAAAACAUGAGGAUCACCCAUGUAGAAGGCUGUACGGUUACCGUACAGAGGAUAUACAUAGAUGG | 10.4 nM | 14.9 nM |  | 
14 | ACUUGACAUGAGGAUCACCCAUGUCAGGAUAUAGUAGGACAAAUAAAUAAAAGUUCUACUAGAAGGGACGUGGG | 21.6 nM | 22.4 nM |  | 
15 | GGGUACAUCGGAGGAUAUCAUGUAAAUACAUGAGGAUCACCCAUGUCGAUGGAGACCUCGGAGAUUGAGAAGGCCGAUGUACCG |  |  | 694 nM | 201 nM
16 | GCUUCGGCUGUGAGGAUAUCGGGCCCGAAAGGGCCCGAGAAGGCACAUGAGGAUCACCCAUGUAAGGUUGAAGU | 18.8 nM | 15.4 nM |  | 
17 | UUCAUGUGAGGAUAUGCGGCACCAGGUGGGCCUGGCGCUGAGCAGAAGGCACAUGAGGAUCACCCAUGUGCUCC | 29.7 nM | 56.7 nM |  | 
18 | AAUAUAAGAGCUGGUAAAUAACUCACAUGAGGAUCACCCAUGUAGGAUAUCAGCACGAUAAGUGCUGAGAAGGACAUCCAGCUC | 15.4 nM | 16.2 nM |  | 
19 | CGUAUGUGAGGAUAUGACAAUGGUAUCUUCGGAUACCAUUGUCAGAAGGUACAUGAGGAUCACCCAUGUAGAUC | 27.1 nM | 59.9 nM |  | 
20 | GCGCUUAUACAGAAGGCCAUAUACAUGAGGAUCACCCAUGUCGAAUCUUGGAGGAUAUGUUAUUAAUUACACGCAGAUGAGCGC |  |  | 15.8 nM | 6.19 nM
21 | CAGCAAAAGUAGAAGGCAGUACUGAUUCAGUACUGAGGAUAUACAUGAGGAUCACCCAUGUAUUCCAGCUGAAUAAUAAAAUAU | 5.43 nM | 5.63 nM |  | 
22 | CGUUAAUAUCGAGGAUAUGUCUAGACACAUGAGGAUCACCCAUGUAUGUGUAUAGAAGGCGAUAUUAACAGCAUGUUACAUGCG |  |  | 38.3 nM | 16.7 nM
23 | AAAGCACGAGGAUAUACAUGAGGAUCACCCAUGUAUAACCAAAAAAAAAGAUCCUCAUGUAGAAGGCGUGCAAA | 18.9 nM | 16.8 nM |  | 
